Most compounds without a hit are left out; they make up all but 1.7% or so of the library.
TPT1 inh: Candida albicans TPT1 enzyme inhibitors, primary screen, biochemical, fluorescence polarization; AID 1962, 2009; 300,000 compounds, 0.81% hits; recombinant caTPT1, FP RNA substrate dephosphorylation; inhibition, % at 5 µM;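 active = inhibition above the mean of all tested compounds plus 3 SD, set per screening campaign, cut at about 24% in these data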;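 also: plate controls were DMSO alone for no effect and ferristatin control at 100 nM for full effect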
TbMetRS inhib: T. brucei MetRS inhibitors, primary screen, biochemical, luminescence | methionyl-tRNA synthetase (Trypanosoma brucei brucei) | purified T. brucei MetRS, ATP depletion, Kinase-Glo luminescence | inhibition, % at 11.9 µM | 360,000 compounds, 0.4% hits | AID 624268, 2012;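 active = inhibition above a per-plate cutoff of the control wells' mean inhibition plus 3 SD, cut at about 5.5% in these data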;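 also: 0% = DMSO wells median and 100% = median of wells with control inhibitor compound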
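Material: parasite MetRS enzyme / Replication: singlicate, one well per compound / Signal: luminescence of leftover ATP / Schedule: 2 h aminoacylation at 25 °C after 15 min preincubation / Medium: HEPES-MgCl2-KCl buffer plus DTT, spermine, BSA, pyrophosphatase / Doses: 11.9 µM single point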
HNF4A DNA FP: change in binding of human HNF4A to DNA, primary screen, biochemical, fluorescence polarization, FITC-DNA; Hepatocyte nuclear factor 4-alpha (Homo sapiens), P41235; AID 1224865, 2016; activity change, % at 10 µM; 360,000 compounds, 0.3% hits; 1 h; in the data active = activity change above about 30%, passing the limit was not always enough
IDE cell inh: human IDE inhibitors in live cells, primary screen, fluorescence polarization, HEK cells, FAbetaB substrate; 320,000 compounds, 0.41% hits; FAbetaB cleavage; Insulin-degrading enzyme (Homo sapiens), P14735; inhibition, % at 5.59 µM;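 active = percent inhibition above the average of all tested compounds plus 3 SD, set per screening campaign, cut at about 16% in these data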;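 also: IDE supplied by intact live HEK cells; FP after avidin binding of uncleaved biotin substrate so inhibition keeps polarization high; 0% = DMSO wells and 100% = 60 µM reference IDE inhibitor Ii1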
IDE cell activ: human IDE activators in live cells, primary screen, fluorescence polarization, HEK cells, FAbeta-B substrate | 340,000 compounds, 0.073% hits | activation, % at 5.96 µM | AID 493087, 2011 | FAbeta-B cleavage; 0% vehicle, 100% cell-free pure enzyme wells;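 active = activation above the mean of all tested compounds plus 3 SD, set per screening campaign, cut at about 17% in these data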
CSN inh: inhibitors of CSN-mediated cullin deneddylation, primary screen, biochemical, fluorescence polarization, uHTS; Purified CSN, SCF-Nedd8-OG deneddylation; inhibition, % at 12.5 µM; 360,000 compounds, 0.38% hits; AID 651999, 2013;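 active = pattern-corrected inhibition above about 35%, with an unprinted fluorescence ratio check between 0.5 and 1.5, limit read from the data, passing the limit was not always enough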;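 also: 0% = enzyme with substrate and 100% = substrate without enzyme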
Target sequence (Q92905 whole entry, looked up, one chain of several): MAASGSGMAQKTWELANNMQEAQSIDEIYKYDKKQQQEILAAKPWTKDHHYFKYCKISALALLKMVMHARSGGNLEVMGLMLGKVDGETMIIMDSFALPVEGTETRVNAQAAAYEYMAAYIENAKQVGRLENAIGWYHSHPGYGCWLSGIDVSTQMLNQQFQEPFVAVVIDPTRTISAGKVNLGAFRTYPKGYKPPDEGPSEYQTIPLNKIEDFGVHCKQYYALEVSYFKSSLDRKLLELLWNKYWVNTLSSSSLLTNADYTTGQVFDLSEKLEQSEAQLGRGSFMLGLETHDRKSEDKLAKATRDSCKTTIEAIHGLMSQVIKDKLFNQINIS
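Assay system: purified human Csn5 enzyme expressed in HEK293T cells; measure: % inhibition; also added: SCFSkp2-Nedd8OG substrate at 10 nM final; technique: fluorescence polarization; times: reaction 90 min, room temperature; medium: Tris buffer pH 7.5, NaCl, DTT, Tween-20, trehalose, ovalbumin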
TPT1 inh confirm: Candida albicans TPT1 inhibitors, confirmation, biochemical, fluorescence polarization, triplicate; AID 2149, 2009; recombinant caTPT1, RNase T1 coupled; shares compounds with TPT1 inh; 2,400 compounds, 74% hits; inhibition, % at 5 µM;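 active = inhibition above the primary screen limit, the mean inhibition of all tested compounds plus 3 SD, cut at about 25% in these data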
RNase T1 inh: RNase T1 inhibitors, counter-screen for TPT1 inhibitor project, biochemical, fluorescence polarization | shares compounds with TPT1 inh | RNase T1 cleavage, 1536-well | inhibition, % at 5 µM | 2,400 compounds, 83% hits | AID 2153, 2009;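 active = inhibition above the solvent-only control well mean plus 3 SD, limit set per screening run, cut at about 23% in these data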;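 also: plate controls were DMSO wells with enzyme for no effect and wells without RNase T1 for full effect; inhibitors block cleavage so intact labeled substrate keeps polarization high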
Target sequence (P00651 whole entry, looked up): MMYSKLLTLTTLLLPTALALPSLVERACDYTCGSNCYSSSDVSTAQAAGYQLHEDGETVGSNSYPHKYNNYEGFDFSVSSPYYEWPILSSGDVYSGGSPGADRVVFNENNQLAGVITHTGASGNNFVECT
* marks the source's active call; other numbers are inactive results.

For C=CCCC(=O)N1C[C@H]2CON(C)[C@H]2C[C@H]1c1ccccc1Br the results were TbMetRS inhib -0.2, HNF4A DNA FP -2.4, IDE cell activ 5.5 and CSN inh 5.0.
Screening CCN1CCN(C(=O)CN(c2ccc(F)cc2)S(=O)(=O)c2ccc(OC)c(OC)c2)CC1 returned TPT1 inh -0.9, TbMetRS inhib -0.2, HNF4A DNA FP -0.9, IDE cell inh -1.9, IDE cell activ 1.6 and CSN inh 1.7.
Screening COc1ccc(C2CC(=O)Oc3cc(C)c(Cl)c(C)c32)cc1 (stereo not given) returned TbMetRS inhib 0.0, HNF4A DNA FP 0.7, IDE cell activ -0.5 and CSN inh -4.5.
`CSc1ccc(/C=C/C(=O)c2c(O)cc(C)oc2=O)cc1` gave TPT1 inh 72.8*, TbMetRS inhib -1.4, HNF4A DNA FP 2.7, IDE cell inh 15.2, IDE cell activ -4.2, CSN inh 10.8, TPT1 inh confirm 25.9* and RNase T1 inh 46.3*.
Screening COc1ccc(/C=C(\C#N)C(=O)C(C)(C)n2cncn2)cc1 returned TPT1 inh 33.5*, TbMetRS inhib -0.2, HNF4A DNA FP 4.8, IDE cell inh 6.7, IDE cell activ 0.3, CSN inh 0.8, TPT1 inh confirm 2.8 and RNase T1 inh 4.1.
`Cc1cc(C)cc(Nc2ccc(C(=O)O)cc2N)c1` gave TPT1 inh 28.6*, TbMetRS inhib -0.5, HNF4A DNA FP 4.3, IDE cell inh 7.0, IDE cell activ 7.5, CSN inh -2.1, TPT1 inh confirm 6.8 and RNase T1 inh 10.3.
`COCCCn1c(=O)/c(=C\c2cccc(OC)c2OC)s/c1=C(/C#N)C(=O)Nc1ccc(C(=O)O)cc1` gave TPT1 inh 61.6*, TbMetRS inhib 0.3, HNF4A DNA FP 14.4, IDE cell inh -3.2, IDE cell activ -6.0, CSN inh 21.8, TPT1 inh confirm 73.3* and RNase T1 inh 86.6*.
For c1ccc2c(c1)[nH]c1nc(SCCN3CCOCC3)nnc12 the results were TPT1 inh -0.8, TbMetRS inhib 0.1, HNF4A DNA FP 0.7, IDE cell inh -3.0, IDE cell activ -3.8 and CSN inh -0.8.
Screening COc1cc(/C=C2\SC(=Nc3cccnc3)NC2=O)cc(OC)c1OC returned TPT1 inh 52.1*, TbMetRS inhib -0.2, HNF4A DNA FP 8.1, IDE cell inh 12.2, CSN inh 11.8, TPT1 inh confirm 72.8* and RNase T1 inh 84.4*.
`CCCCC(=O)Nc1ccc(C(=O)Nc2ccc(OC)cc2[N+](=O)[O-])cc1` gave TPT1 inh 27.4*, TbMetRS inhib 0.3, HNF4A DNA FP 95.3, IDE cell inh 3.5, IDE cell activ -2.9, CSN inh 130.7, TPT1 inh confirm 53.5* and RNase T1 inh 62.8*.
Screening CC(C)(C)C(=O)Nc1sc2c(c1C#N)CCN(Cc1ccccc1)C2 returned TPT1 inh 38.7*, TbMetRS inhib 0.3, HNF4A DNA FP -10.9, IDE cell inh 0.7, IDE cell activ -5.4, CSN inh -10.1, TPT1 inh confirm 61.8* and RNase T1 inh 67.3*.
For Cc1cc(/C=C2/C(=N)N3C(c4ccccc4)=CSC3=NC2=O)c(C)n1-c1ccccc1 the results were TPT1 inh 24.5*, TbMetRS inhib 0.7, HNF4A DNA FP 11.3, IDE cell inh 0.1, IDE cell activ -2.4, CSN inh 15.5, TPT1 inh confirm 18.1 and RNase T1 inh 27.4*.
For CCc1ccc2c(CN3CCC(C(=O)OC)CC3)cc(=O)oc2c1 the results were TPT1 inh 0.1, TbMetRS inhib -0.8, HNF4A DNA FP 83.7*, IDE cell inh 5.6, IDE cell activ 1.0 and CSN inh -0.8.
Screening CCc1ccc(/C=C/C(=O)c2cc(Br)ccc(=O)c2O)cc1 returned TPT1 inh 25.0*, TbMetRS inhib -0.5, HNF4A DNA FP -1.0, IDE cell inh -0.5, IDE cell activ 2.1, CSN inh 25.4, TPT1 inh confirm 25.4* and RNase T1 inh 32.8*.
CC(C)(CNc1ccc(C(F)(F)F)cc1[N+](=O)[O-])N1CCOCC1 was read as TPT1 inh -1.4, TbMetRS inhib 0.2, HNF4A DNA FP -0.3, IDE cell inh 1.7, IDE cell activ 7.6 and CSN inh -4.4.
CCCCN=Cc1c(C)[nH]n(-c2ccccc2)c1=S was read as TPT1 inh -1.9, TbMetRS inhib 0.0, HNF4A DNA FP 1.1, IDE cell inh -1.6, IDE cell activ -2.2 and CSN inh 4.0.
COc1ccc(C2=C/C(=C\c3cccc(OC(C)=O)c3)C(=O)O2)cc1 was read as TPT1 inh 35.5*, TbMetRS inhib -0.8, HNF4A DNA FP 5.0, IDE cell inh 1.1, IDE cell activ 6.6, CSN inh 3.1, TPT1 inh confirm 54.9* and RNase T1 inh 67.6*.
Screening C/C=C1\NC(=O)[C@H](C)NC(=O)[C@@H](NC(=O)[C@@H](Cc2ccc(O)cc2)NC(=O)[C@@H](NC(=O)/C(C)=C/C)C(C)C)[C@@H](C)OC(=O)[C@H](CCCCc2ccc(O)cc2)NC(=O)[C@@H](CCC(=O)O)NC1=O returned TbMetRS inhib 0.2, HNF4A DNA FP 0.1, IDE cell inh 3.2, IDE cell activ 4.8 and CSN inh -2.2.
`CCCS(=O)(=O)NC(=O)C1(C)CCCN(C(=O)COc2ccccc2)C1` (stereo not given) gave TbMetRS inhib 0.1, HNF4A DNA FP 2.9 and CSN inh 1.0.
Cc1ccc(Cl)cc1N1CCN(Cc2nnnn2C2CCCCC2)CC1 was read as TPT1 inh -3.6, TbMetRS inhib 0.1, HNF4A DNA FP 1.7, IDE cell inh 7.6, IDE cell activ 0.4 and CSN inh -1.2.
`CCO/C=C1/C(=O)N(C)C(=O)c2cc(OC)ccc21` gave TPT1 inh 38.6*, TbMetRS inhib -0.8, HNF4A DNA FP -1.7, IDE cell inh -0.3, IDE cell activ 0.3, CSN inh -1.5, TPT1 inh confirm 54.9* and RNase T1 inh 66.2*.
